The text below walks through data of publication PMC4545688 (Pain, 2015).

One data set has as its system parental ACE1 cells. Nature of the data set: Prostate cancer cells in vitro growth assay, parental ACE1. Type of data set: cell-based, canine. The following applies: for effect on cell growth (sensitivity): three day growth assay in vitro. In short, it runs like this: (§1)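 Cells were seeded at 3000 cells/well and allowed to adhere overnight at 37°C, 5% CO2. Test compound or staurosporine was prepared as an 8-point, 3-fold DMSO series from a 10 mM stock, giving a final 500-fold dilution of stocks, in triplicate. After 3 days, growth was measured by CellTiter-Glo luminescence, normalised to the DMSO signal (% control), and IC50 was fitted against concentration.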

Data set [1] relates to GFP-transfected ACE-1 cells. Nature of the data set: Prostate cancer cells in vitro growth assay, GFP-transfected ACE-1. The following applies: for effect on cell growth (sensitivity): three day growth assay in vitro. Type of data set: cell-based, canine. In short, it runs like this:
as §1

Another data set deals with LNCaP. In words: Prostate cancer cell growth in vitro, LNCaP. Type of data set: cell-based. The following applies: data not shown.
Data set [2] is described as follows: Radiographic assessment of tumor-induced bone remodeling. Type of data set: in vivo, mouse. The gist of the method: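 In the femoral ACE-1 tumor model, compound-formulated chow (average 30 mg/kg/day) or control chow was given ad libitum from day 14 to study end, n=8/group. Radiographs were taken from day 14 and then every 7 days. In blinded analysis, bone lying outside the normal femur diameter (defined from naïve/sham mice) was traced with a mm-calibrated free-form tool. Mean area was calculated per group.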

The test system of data set [3] is CD68+ macrophages and osteoclasts. In words: CD68+ cells in tumor-bearing bone sections. The class given is in vivo, mouse. In short, it runs like this:
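Mice received intramedullary femoral injection of GFP+ ACE-1 prostate cancer cells. From day 14 they were given test compound in chow (average 30 mg/kg/day) or control chow ad libitum, n=8/group. At day 65, 20 μm decalcified frozen bone sections were stained with rat anti-mouse CD68 (1:2,000), Cy3 secondary and DAPI. Two 400X confocal images were taken per section from three sections per animal, in GFP+ tumor areas. Blinded counts were made per μm3.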

The next data set is described as follows: Rat formalin test. The class given is in vivo. As to conditions: 30 mg/kg PO two hours before subplantar formalin; vs vehicle; p<0.05. The gist of the method: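 SD rats received test compound at 30 mg/kg or vehicle (0.5% HPMC/1% Tween 80/2.5% DMSO) orally, 2 h before subplantar formalin (0.05 mL, 1%). Hind paw licking time was recorded at 5-minute intervals for 30 minutes, covering the acute and inflammatory phases. Data are the average of two independent experiments with six rats per group per trial.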

Data set [4] in a line: Spontaneous guarding and flinching in prostate model of bone cancer. Type of data set: in vivo, mouse. As to conditions: 30 mg/kg/day in chow from day 14; days 56 and 63; vs vehicle; 2-min observation.
The conditions of data set [5]: ref [4],[16],[19]; cited from earlier work.
In the next data set the test system is PC-3. In words: Prostate cancer cell growth in vitro, PC-3. The class given is cell-based. The following applies: data not shown.
Data set [6] relates to Human osteoclast precursors. Nature of the data set: Osteoclast differentiation assay. Type of data set: cell-based. The following applies: six days with CSF-1 and RANKL, up to 10 μM. The gist of the method:
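Human osteoclast precursors were cultured at 37°C, 5% CO2, with CSF-1 (33 ng/mL), RANKL (66 ng/mL) and test compound (up to 10 μM) or 0.2% DMSO for 6 days. After a medium change, cells were incubated 1 more day. Supernatant acid phosphatase (TRAP5b) was read at 405 nm. Results are expressed as percent inhibition relative to vehicle with or without CSF-1, from six independent experiments.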

Data set [7] has as its system ACE-1 prostate cancer cells. In words: Radiographic number of cancer cell colonies and overall tumor burden. The class given is in vivo, mouse. In short, it runs like this:
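In the same chow-dosing femoral tumor model, radiographs of tumor-bearing femurs were analysed blind. Images were split into distal and proximal halves and enlarged. Each colony was numbered and traced, defined as a radio-translucent area bounded by radio-opaque woven bone. Colony number per region and total tumor area per femur were recorded, then averaged per treatment group.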

[8] abbreviates: sustained administration 30 mg/kg/day in chow.
Setting [9] is: three day growth assay, CellTiter-Glo.
Setting [10] is: 30 mg/kg/day in chow, distal and proximal ends of femur, vs vehicle, p<0.05.

Where only a bound is given, the exact number is not on record here.

Consider `Cn1c(=O)n(-c2ccc(C(C)(C)C#N)cc2)c2c3cc(-c4cnc5ccccc5c4)ccc3ncc21` [BEZ-235, reference compound], for which the “effect on cell growth (sensitivity)” value (in the data set on parental ACE1 cells; in [1]) was “sensitive” throughout.
`FC(F)(F)c1ccc(CNc2ccc(Cc3c[nH]c4ncc(Cl)cc34)cn2)cn1` [PLX3397]: the “effect on prostate cancer cell growth” value with LNCaP was “did not affect”. Further, in data set [2] (30 mg/kg/day in chow from day 14, days 14–63, vs vehicle, p<0.05), the “extra-periosteal bone formation (periosteal reaction area)” value is reported as “significantly reduced”. Also, the “overall radio-opacity of tumor-bearing femur” value in data set [2] (30 mg/kg/day in chow, vs prostate cancer + vehicle) is “increase”. For the same compound, the “attenuation of tumor-induced bone remodeling” value in [2] (setting [8]) was “approximately 50%”. The “viability of cancer cells in tumor cell colony” value in [3] (GFP+ prostate cancer cells in bone sections, day 65) is given as “little effect”. Also, the “number of CD68+ cells per tissue volume” value in data set [3] (day 65 post-tumor cell injection, chronic treatment, vs vehicle, p<0.05) is “significantly reduced”. Further, in the data set “Rat formalin test”, the “hind paw licking time, acute phase (0–5 minutes)” value is “analgesic effects” and the “hind paw licking time, inflammatory phase (10–30 minutes)” value was “analgesic effects”. Also, in data set [4], the “time spent guarding tumor-bearing limb” value was “reduced”. Also, the “crossing of the blood brain barrier” value in data set [5] is “does cross the blood brain barrier”. In the data set on parental ACE1 cells, the “effect on cell growth (sensitivity)” value is given as “did not affect”. Moreover, the “concentration up to which no effect on cell growth (not sensitive)” value with parental ACE1 cells (setting [9]) was greater than 10 µM. Moreover, the “effect on prostate cancer cell growth” value in the data set with PC-3 was “did not affect”. Also, the “osteoclast differentiation (acid phosphatase activity, TRAP5b)” value in data set [6] was “inhibited”. In addition, in data set [7] (setting [10]), the “number of cancer cell colonies” value is given as “significantly reduced” and the “total tumor burden area” value is given as “significantly reduced”. Further, the “attenuation of disease progression” value in data set [7] (setting [8]) was “approximately 50%”. Moreover, in [1] (setting [9]), the “concentration up to which no effect on cell growth (not sensitive)” value was greater than 10 µM.
`CN[C@@H]1C[C@H]2O[C@@](C)([C@@H]1OC)n1c3ccccc3c3c4c(c5c6ccccc6n2c5c31)C(=O)NC4` [staurosporine, reference compound]: the “effect on cell growth (sensitivity)” value (in the data set on parental ACE1 cells; in [1]) was “sensitive” in each case.
